Source: ChEMBL document CHEMBL3593182, “Phytochemical Investigation of the Constituents Derived from the Australian Plant Macropidia fuliginosa” (2015)
Activity calls are given as the source filed them. No cut-off for these calls is given here.

Legend:
[1] = tested on: Escherichia coli; test: Antimicrobial activity against Escherichia coli ATCC 25922 assessed as zone of inhibition at 3030 uM incubated overnight at 37 degC; format: functional, organism-based
Method in brief: (§1)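 Pure isolates screened against a panel of five bacteria and one fungus, each at a single concentration within 1639–5230 μM. A commercial antibiotic and antifungal agent were tested in parallel as references. Growth inhibition was recorded as the zone of inhibition.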

[2] = tested on: Staphylococcus aureus; test: Antimicrobial activity against Staphylococcus aureus ATCC 25923 assessed as zone of inhibition at 3030 uM incubated overnight at 37 degC; format: functional, organism-based; method in brief: as §1
[3] = tested on: Staphylococcus aureus; test: Antimicrobial activity against methicillin-resistant Staphylococcus aureus 344/2-32 assessed as zone of inhibition at 3030 uM incubated overnight at 37 degC; format: functional, organism-based
[4] = tested on: Pseudomonas aeruginosa; test: Antimicrobial activity against Pseudomonas aeruginosa ATCC 27853 assessed as zone of inhibition at 3030 uM incubated overnight at 37 degC; format: functional; settings: read-out: IZ; method in brief: as §1
[5] = tested on: Streptococcus pyogenes; test: Antimicrobial activity against Streptococcus pyogenes 345/1 assessed as zone of inhibition at 3030 uM incubated overnight at 37 degC; format: functional, organism-based; method in brief: as §1
[6] = tested on: Candida albicans; test: Antimicrobial activity against Candida albicans ATCC 10231 assessed as zone of inhibition at 3030 uM incubated overnight at 37 degC; format: functional, organism-based; method in brief: as §1
[7] = tested on: Escherichia coli; test: Antimicrobial activity against Escherichia coli ATCC 25922 assessed as zone of inhibition at 1724 uM incubated overnight at 37 degC; format: functional; settings: read-out: IZ; method in brief: as §1
[8] = tested on: Staphylococcus aureus; test: Antimicrobial activity against Staphylococcus aureus ATCC 25923 assessed as zone of inhibition at 1724 uM incubated overnight at 37 degC; format: functional, organism-based; method in brief: as §1
[9] = tested on: Staphylococcus aureus; test: Antimicrobial activity against methicillin-resistant Staphylococcus aureus 344/2-32 assessed as zone of inhibition at 1724 uM incubated overnight at 37 degC; format: functional, organism-based
[10] = tested on: Pseudomonas aeruginosa; test: Antimicrobial activity against Pseudomonas aeruginosa ATCC 27853 assessed as zone of inhibition at 1724 uM incubated overnight at 37 degC; format: functional; settings: read-out: IZ; method in brief: as §1
[11] = tested on: Streptococcus pyogenes; test: Antimicrobial activity against Streptococcus pyogenes 345/1 assessed as zone of inhibition at 1724 uM incubated overnight at 37 degC; format: functional; settings: read-out: IZ; method in brief: as §1
[12] = tested on: Candida albicans; test: Antimicrobial activity against Candida albicans ATCC 10231 assessed as zone of inhibition at 1724 uM incubated overnight at 37 degC; format: functional, organism-based; method in brief: as §1
[13] = tested on: Escherichia coli; test: Antimicrobial activity against Escherichia coli ATCC 25922 assessed as zone of inhibition at 3649 uM incubated overnight at 37 degC; format: functional, organism-based; method in brief: as §1
[14] = tested on: Staphylococcus aureus; test: Antimicrobial activity against Staphylococcus aureus ATCC 25923 assessed as zone of inhibition at 3649 uM incubated overnight at 37 degC; format: functional, organism-based; method in brief: as §1
[15] = tested on: Staphylococcus aureus; test: Antimicrobial activity against methicillin-resistant Staphylococcus aureus 344/2-32 assessed as zone of inhibition at 3649 uM incubated overnight at 37 degC; format: functional, organism-based
[16] = tested on: Pseudomonas aeruginosa; test: Antimicrobial activity against Pseudomonas aeruginosa ATCC 27853 assessed as zone of inhibition at 3649 uM incubated overnight at 37 degC; format: functional; settings: read-out: IZ; method in brief: as §1
[17] = tested on: Streptococcus pyogenes; test: Antimicrobial activity against Streptococcus pyogenes 345/1 assessed as zone of inhibition at 3649 uM incubated overnight at 37 degC; format: functional, organism-based
[18] = tested on: Candida albicans; test: Antimicrobial activity against Candida albicans ATCC 10231 assessed as zone of inhibition at 3649 uM incubated overnight at 37 degC; format: functional, organism-based; method in brief: as §1
[19] = tested on: Escherichia coli; test: Antimicrobial activity against Escherichia coli ATCC 25922 assessed as zone of inhibition at 2450 uM incubated overnight at 37 degC; format: functional, organism-based; method in brief: as §1
[20] = tested on: Staphylococcus aureus; test: Antimicrobial activity against Staphylococcus aureus ATCC 25923 assessed as zone of inhibition at 2450 uM incubated overnight at 37 degC; format: functional, organism-based; method in brief: as §1
[21] = tested on: Staphylococcus aureus; test: Antimicrobial activity against methicillin-resistant Staphylococcus aureus 344/2-32 assessed as zone of inhibition at 2450 uM incubated overnight at 37 degC; format: functional, organism-based
[22] = tested on: Pseudomonas aeruginosa; test: Antimicrobial activity against Pseudomonas aeruginosa ATCC 27853 assessed as zone of inhibition at 2450 uM incubated overnight at 37 degC; format: functional, organism-based; method in brief: as §1
[23] = tested on: Streptococcus pyogenes; test: Antimicrobial activity against Streptococcus pyogenes 345/1 assessed as zone of inhibition at 2450 uM incubated overnight at 37 degC; format: functional, organism-based; method in brief: as §1
[24] = tested on: Candida albicans; test: Antimicrobial activity against Candida albicans ATCC 10231 assessed as zone of inhibition at 2450 uM incubated overnight at 37 degC; format: functional, organism-based; method in brief: as §1
[25] = tested on: Escherichia coli; test: Antimicrobial activity against Escherichia coli ATCC 25922 assessed as zone of inhibition at 3905 uM incubated overnight at 37 degC; format: functional, organism-based; method in brief: as §1
[26] = tested on: Staphylococcus aureus; test: Antimicrobial activity against Staphylococcus aureus ATCC 25923 assessed as zone of inhibition at 3905 uM incubated overnight at 37 degC; format: functional, organism-based; method in brief: as §1
[27] = tested on: Staphylococcus aureus; test: Antimicrobial activity against methicillin-resistant Staphylococcus aureus 344/2-32 assessed as zone of inhibition at 3905 uM incubated overnight at 37 degC; format: functional, organism-based
[28] = tested on: Pseudomonas aeruginosa; test: Antimicrobial activity against Pseudomonas aeruginosa ATCC 27853 assessed as zone of inhibition at 3905 uM incubated overnight at 37 degC; format: functional, organism-based; method in brief: as §1
[29] = tested on: Streptococcus pyogenes; test: Antimicrobial activity against Streptococcus pyogenes 345/1 assessed as zone of inhibition at 3905 uM incubated overnight at 37 degC; format: functional; settings: read-out: IZ
[30] = tested on: Candida albicans; test: Antimicrobial activity against Candida albicans ATCC 10231 assessed as zone of inhibition at 3905 uM incubated overnight at 37 degC; format: functional, organism-based; method in brief: as §1
[31] = tested on: Escherichia coli; test: Antimicrobial activity against Escherichia coli ATCC 25922 assessed as zone of inhibition at 3675 uM incubated overnight at 37 degC; format: functional, organism-based; method in brief: as §1
[32] = tested on: Staphylococcus aureus; test: Antimicrobial activity against Staphylococcus aureus ATCC 25923 assessed as zone of inhibition at 3675 uM incubated overnight at 37 degC; format: functional, organism-based; method in brief: as §1
[33] = tested on: Staphylococcus aureus; test: Antimicrobial activity against methicillin-resistant Staphylococcus aureus 344/2-32 assessed as zone of inhibition at 3675 uM incubated overnight at 37 degC; format: functional, organism-based
[34] = tested on: Pseudomonas aeruginosa; test: Antimicrobial activity against Pseudomonas aeruginosa ATCC 27853 assessed as zone of inhibition at 3675 uM incubated overnight at 37 degC; format: functional, organism-based; method in brief: as §1
[35] = tested on: Streptococcus pyogenes; test: Antimicrobial activity against Streptococcus pyogenes 345/1 assessed as zone of inhibition at 3675 uM incubated overnight at 37 degC; format: functional, organism-based
[36] = tested on: Candida albicans; test: Antimicrobial activity against Candida albicans ATCC 10231 assessed as zone of inhibition at 3675 uM incubated overnight at 37 degC; format: functional, organism-based; method in brief: as §1

O=C(/C=C/c1ccc(O)cc1)c1c(O)cc(O)cc1O[C@@H]1O[C@H](CO)[C@@H](O)[C@H](O)[C@H]1O
inhibition zone (IZ) [1]: inactive | inhibition zone (IZ) [2]: inactive | inhibition zone (IZ) [3]: inactive | zone of inhibition at 3030 µM [4]: 2 mm | inhibition zone (IZ) [5]: inactive | inhibition zone (IZ) [6]: inactive

O=C(/C=C/c1ccc(O)cc1)OC[C@H]1O[C@@H](Oc2cc(O)cc3c2C(=O)CC(c2ccc(O)cc2)O3)[C@H](O)[C@@H](O)[C@@H]1O (stereo partly specified)
zone of inhibition at 1724 µM [7]: 1 mm | inhibition zone (IZ) [8]: inactive | inhibition zone (IZ) [9]: inactive | zone of inhibition at 1724 µM [10]: 10 mm | zone of inhibition at 1724 µM [11]: 1 mm | inhibition zone (IZ) [12]: inactive

O=C1OC(=O)c2c(-c3ccccc3)ccc3cccc1c23
inhibition zone (IZ) [13]: inactive | inhibition zone (IZ) [14]: inactive | inhibition zone (IZ) [15]: inactive | zone of inhibition at 3649 µM [16]: 2 mm | inhibition zone (IZ) [17]: inactive | inhibition zone (IZ) [18]: inactive

COC(OC)c1cc(O)c2c(-c3cc(O)cc(O)c3)c(-c3ccc(O)cc3)oc2c1
inhibition zone (IZ) [19]: inactive | inhibition zone (IZ) [20]: inactive | inhibition zone (IZ) [21]: inactive | inhibition zone (IZ) [22]: inactive | inhibition zone (IZ) [23]: inactive | inhibition zone (IZ) [24]: inactive

O=C1C(c2ccccc2)=Cc2cccc3cccc1c23
inhibition zone (IZ) [25]: inactive | inhibition zone (IZ) [26]: inactive | inhibition zone (IZ) [27]: inactive | inhibition zone (IZ) [28]: inactive | zone of inhibition at 3905 µM [29]: 2 mm | inhibition zone (IZ) [30]: inactive

O=C1C(O)=Cc2cccc3ccc(-c4ccccc4)c1c23
inhibition zone (IZ) [31]: inactive | inhibition zone (IZ) [32]: inactive | inhibition zone (IZ) [33]: inactive | inhibition zone (IZ) [34]: inactive | inhibition zone (IZ) [35]: inactive | inhibition zone (IZ) [36]: inactive
